For series [1], the system named is MDA-MB-231. In words: Cytotoxicity against human MDA-MB-231 cells measured after 48 hrs by MTT assay. It counts as functional, cell-based. To be noted: MDA-MB-231, 48 h.
The nature of series [2]: Drug internalization in human MDA-MB-231 cells assessed as appearance of diffuse layer of green fluorescence with small clusters inside the cell at 5 uM measured after 30 mins by DAPI/FITC/TxRed/Cy5 staining based confocal microscopy. It counts as ADME. To be noted: mda-mb-231, 0.5 h. Summed up: (§1)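 Preparation was the same: 5 μM treatment at 37 °C in duplicate, then staining with CellMask Deep Red, MitoTracker Red FM and Hoechst, and 4% PFA fixation. Confocal Airyscan imaging at 40× used a 1 AU pinhole with gated channels: DAPI 410–508, FITC 493–571, TxRed 548–620 and Cy5 638–759 nm. Z-stacks gave orthogonal views, thresholded against untreated cells. Pearson's coefficient was calculated between the FITC and TxRed channels.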

Series [3] is described as follows: Drug internalization in human MDA-MB-231 cells assessed as increase in fluorescence at 5 uM measured after 30 mins by CellMask Deep Red plasma membrane/MitoTracker Red FM/Hoechst staining based fluorescence microscopy. It counts as ADME, cell-based. The conditions noted are these: mda-mb-231, 0.5 h. Summed up: (§2)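 Cells (1.9 × 10^4/well) adhered for 24 h and were then given 5 μM compound, in duplicate at 37 °C, alongside untreated controls. They were stained with CellMask Deep Red, MitoTracker Red FM and Hoechst for 30 min at RT, then fixed in 4% PFA. Epifluorescence high-content imaging at 40× used a FITC filter with 488 nm excitation. The untreated autofluorescence mean set the threshold, and green area per cell was quantified in μm2.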

A short description of series [4]: Drug internalization in human MDA-MB-231 cell mitochondria assessed as appearance of green fluorescence throughout the cell at 5 uM measured after 2 hrs by DAPI/FITC/TxRed/Cy5 staining based confocal microscopy. It counts as ADME. The conditions noted are these: mda-mb-231, 2 h. Summed up:
as §1

The nature of series [5]: Potency index, ratio of Met10G IC50 to test compound IC50 for cytotoxicity against human MDA-MB-231 cells after 24 hrs. It counts as functional.
A short description of series [6]: Potency index, ratio of Met10G IC50 to test compound IC50 for cytotoxicity against human MDA-MB-231 cells after 48 hrs. It counts as functional.
Series [7] is described as follows: Drug internalization in human MDA-MB-231 cell mitochondria assessed as appearance of more clustered green fluorescence at 5 uM measured after 2 hrs by DAPI/FITC/TxRed/Cy5 staining based confocal microscopy. It counts as ADME. The conditions noted are these: mda-mb-231, 2 h. A digest of the protocol:
as §1

A short description of series [8]: Drug internalization in human MDA-MB-231 cells assessed as increase in fluorescence at 5 uM measured after 1 hr by CellMask Deep Red plasma membrane/MitoTracker Red FM/Hoechst staining based fluorescence microscopy. It counts as ADME, cell-based. The conditions noted are these: mda-mb-231, 1 h. A digest of the protocol: as §2
Series [9] in a line: Drug internalization in human MDA-MB-231 cells assessed as appearance of small blebs colocalization with mitochondria at 5 uM measured after 1 hr by DAPI/FITC/TxRed/Cy5 staining based confocal microscopy. It counts as ADME. The conditions noted are these: mda-mb-231, 1 h. Summed up: as §1
For series [10], the system named is MDA-MB-231. In words: Cytotoxicity against human MDA-MB-231 cells measured after 24 hrs by resazurin dye based fluorescence assay. It counts as functional, cell-based. To be noted: MDA-MB-231, 24 h. A digest of the protocol: (§3)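 MDA-MB-231 cells in Leibovitz-L15 with 10% FBS, 10^4 cells/well, were allowed to adhere for 24 h at 37 °C. They were then exposed to a halving serial dilution from 250 to 0.98 μM (DMSO ≤0.5% final). Next came 10% resazurin for 4 h at 37 °C, with fluorescence read at λex 540 and λem […] nm. Assays used six technical replicates across three experiments. Results were expressed as % cell death, and IC50 was taken from regression (four-parameter logistic).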

The nature of series [11]: Drug internalization in human MDA-MB-231 cells assessed as intracellular uptake at 5 uM measured after 30 mins by CellMask Deep Red plasma membrane/MitoTracker Red FM/Hoechst staining based fluorescence microscopy. To be noted: mda-mb-231, 0.5 h. It counts as ADME, cell-based. A digest of the protocol:
as §2

A short description of series [12]: Drug internalization in human MDA-MB-231 cells assessed as uptake in cellular perimeter at 5 uM measured after 30 mins by CellMask Deep Red plasma membrane/MitoTracker Red FM/Hoechst staining based fluorescence microscopy. It counts as ADME, cell-based. To be noted: mda-mb-231, 0.5 h. A digest of the protocol: as §2
In series [13] the test system is MDA-MB-231. In words: Cytotoxicity against human MDA-MB-231 cells measured after 48 hrs by resazurin dye based fluorescence assay. The conditions noted are these: MDA-MB-231, 48 h. It counts as functional, cell-based. A digest of the protocol:
as §3

The nature of series [14]: Drug internalization in human MDA-MB-231 cells assessed as interaction with mitochondria at 5 uM measured after 30 mins by DAPI/FITC/TxRed/Cy5 staining based confocal microscopy. It counts as ADME. The conditions noted are these: mda-mb-231, 0.5 h. Summed up:
as §1

Where only a bound is given, the exact number is not on record here.

One may read the IC50 as the concentration needed to halve the response being measured. Read a low IC50 as higher potency. Take `CCCCCCCCC[C@H](O)CC(=O)CCc1ccc(O)c(OC)c1`: half-maximal inhibition with MDA-MB-231 [1] (IC50) was put at 12.1 µM. In other words, the double-digit micromolar range.

Consider `CCCCCCCCC[C@H](O)CC(=O)CCc1ccc(OCCCCc2cn(CCCNC(=O)c3cc4ccc(O)cc4oc3=O)nn2)c(OC)c1`, for which the Drug uptake entry in series [2], in series [3], in [4], in series [7], in series [8] and in series [9] was “Active” each time. Further, the Drug uptake result in series [11], in [12] and in series [14] was “Active” each time. The figures for the “Ratio IC50” value in [5] and in [6] were 2 and “<=10”, respectively. Also, the IC50 stood at 19.1 µM in the series with MDA-MB-231 [10] and 2.3 µM with MDA-MB-231 [13].

For the molecule `COc1cc(Cl)ccc1OCCCCc1cn(CCCNC(=O)c2cc3ccc(O)cc3oc2=O)nn1`, the Drug uptake result was “Active” in series [2]; “Active” in series [3]; “Active” in series [4]; “Active” in series [7]; “Not_active” in [8]; “Active” in [9]. Also, the Drug uptake result in [11], in series [12] and in [14] was “Active” throughout. Moreover, the values for the 50% inhibitory concentration (IC50) in the series on MDA-MB-231 [10] and in the series on MDA-MB-231 [13] were 116 µM and 103 µM, respectively.

As to `CCCCCCCCCC(O)CC(=O)CCc1ccc(OC)c(OC)c1` (stereo unspecified), the Drug uptake entry in series [2] is given as “Active”; in [3], “Active”; in series [4], “Active”; in series [7], “Active”; in series [8] it was “Not_active”; in series [9], “Active”. Further, the Drug uptake result in series [11], in series [12] and in series [14] was “Active” throughout. Also, the figures for the half-maximal inhibitory concentration (IC50) in the series on MDA-MB-231 [10] and in the series with MDA-MB-231 [13] were 45.6 µM and 26.9 µM, respectively.

For the origin of these results see ChEMBL document CHEMBL6103663, “Enhanced Cytotoxicity of [10]-Gingerol-Coumarin-Triazole Hybrid as a Theranostic Agent for Triple Negative Breast Cancer” (ACS Med Chem Lett, 2025).
